From ChEMBL document CHEMBL1921722, “In vitro and in vivo evaluation of select kahalalide F analogs with antitumor and antifungal activities” (Bioorg Med Chem, 2011)
Calls of active or inactive are those of the source. No cut-off for these calls is given here.

What was measured:
MCF7 = experiment: Cytotoxicity against human MCF7 cells assessed as cell growth at 8 nM by sulforhodamine B assay relative to control; format: functional; settings: read-out: Activity
IGROV-1 [1] = experiment: Cytotoxicity against human IGROV1 cells assessed as cell growth at 80 uM by sulforhodamine B assay relative to control; format: functional; settings: read-out: Activity
IGROV-1 [2] = experiment: Cytotoxicity against human IGROV1 cells assessed as cell growth at 8 nM by sulforhodamine B assay relative to control; format: functional; settings: read-out: Activity
DU-145 [3] = experiment: Cytotoxicity against human DU145 cells assessed as cell growth at 8 uM by sulforhodamine B assay relative to control; format: functional; settings: read-out: Activity
Procedure, shortened: (§1)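 Run at NCI in the DTP 60-cell-line human tumor panel by standard procedure. Compounds were first screened at a single concentration, then tested at five tenfold-spaced concentrations. GI50 is the concentration reducing treated-cell growth to half that of untreated controls; TGI is the concentration completely halting growth.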

SK-MEL-2 = experiment: Cytotoxicity against human SK-MEL-2 cells by sulforhodamine B assay; format: functional
Procedure, shortened: (§2)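 NCI Developmental Therapeutics Program 60-cell-line human tumor panel screen, run at NCI. A single-concentration pre-screen was followed by a five-concentration dose-response in 10-fold steps. GI50 is the concentration that reduces growth of treated cells to half that of untreated control cells. TGI is the concentration that completely halts growth.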

A498 = experiment: Cytotoxicity against human A498 cells assessed as cell growth at 8 nM by sulforhodamine B assay relative to control; format: functional; settings: read-out: Activity; procedure, shortened: as §1
K562 = experiment: Cytotoxicity against human K562 cells assessed as cell growth at 8 uM by sulforhodamine B assay relative to control; format: functional; settings: read-out: Activity
IGROV-1 [4] = experiment: Cytotoxicity against human IGROV1 cells assessed as cell growth at 8 uM by sulforhodamine B assay relative to control; format: functional; settings: read-out: Activity
LOX IMVI = experiment: Cytotoxicity against human LOXIMVI cells by sulforhodamine B assay; format: functional; procedure, shortened: as §2
HCT-15 = experiment: Cytotoxicity against human HCT15 cells assessed as cell growth at 8 uM by sulforhodamine B assay relative to control; format: functional; settings: read-out: Activity
Staphylococcus aureus = experiment: Antimicrobial activity against methicillin-resistant Staphylococcus aureus ATCC 43300 by CLSI method; format: functional, organism-based
IGROV-1 [5] = experiment: Cytotoxicity against human IGROV1 cells assessed as cell growth at 800 nM by sulforhodamine B assay relative to control; format: functional; settings: read-out: Activity
SK-MEL-28 = experiment: Cytotoxicity against human SK-MEL-28 cells assessed as cell growth at 8 uM by sulforhodamine B assay relative to control; format: functional; settings: read-out: Activity
OVCAR-5 [6] = experiment: Cytotoxicity against human OVCAR5 cells assessed as cell growth at 8 nM by sulforhodamine B assay relative to control; format: functional; settings: read-out: Activity
HOP-62 = experiment: Cytotoxicity against human HOP62 cells assessed as cell growth at 8 uM by sulforhodamine B assay relative to control; format: functional; settings: read-out: Activity
786-0 [7] = experiment: Cytotoxicity against human 786-0 cells by sulforhodamine B assay; format: functional; procedure, shortened: as §1
SW-620 = experiment: Cytotoxicity against human SW620 cells assessed as cell growth at 80 uM by sulforhodamine B assay relative to control; format: functional; settings: read-out: Activity
HCT-116 = experiment: Cytotoxicity against human HCT116 cells assessed as cell growth at 8 nM by sulforhodamine B assay relative to control; format: functional; settings: read-out: Activity
SN12C [8] = experiment: Cytotoxicity against human SN12C cells assessed as cell growth at 8 uM by sulforhodamine B assay relative to control; format: functional; settings: read-out: Activity
SNB-19 [9] = experiment: Cytotoxicity against human SNB19 cells assessed as cell growth at 80 nM by sulforhodamine B assay relative to control; format: functional; settings: read-out: Activity
M14 = experiment: Cytotoxicity against human M14 cells assessed as cell growth at 80 nM by sulforhodamine B assay relative to control; format: functional; settings: read-out: Activity
SF-268 = experiment: Cytotoxicity against human SF268 cells assessed as cell growth at 8 uM by sulforhodamine B assay relative to control; format: functional; settings: read-out: Activity
SF-295 = experiment: Cytotoxicity against human SF295 cells assessed as cell growth at 80 uM by sulforhodamine B assay relative to control; format: functional; settings: read-out: Activity
SN12C [10] = experiment: Cytotoxicity against human SN12C cells by sulforhodamine B assay; format: functional; procedure, shortened: as §2
NCI-H23 = experiment: Cytotoxicity against human NCI-H23 cells assessed as cell growth at 80 nM by sulforhodamine B assay relative to control; format: functional; settings: read-out: Activity
MOLT-4 [11] = experiment: Cytotoxicity against human MOLT4 cells assessed as cell growth at 80 nM by sulforhodamine B assay relative to control; format: functional; settings: read-out: Activity
MDA-MB-435 [12] = experiment: Cytotoxicity against human MDA-MB-435 cells assessed as cell growth at 8 uM by sulforhodamine B assay relative to control; format: functional; settings: read-out: Activity
SNB-19 [13] = experiment: Cytotoxicity against human SNB19 cells assessed as cell growth at 80 uM by sulforhodamine B assay relative to control; format: functional; settings: read-out: Activity
OVCAR-8 = experiment: Cytotoxicity against human OVCAR8 cells assessed as cell growth at 8 nM by sulforhodamine B assay relative to control; format: functional; settings: read-out: Activity
OVCAR-5 [14] = experiment: Cytotoxicity against human OVCAR5 cells assessed as cell growth at 80 uM by sulforhodamine B assay relative to control; format: functional; settings: read-out: Activity
COLO 205 = experiment: Cytotoxicity against human COLO205 cells by sulforhodamine B assay; format: functional; procedure, shortened: as §1
Malme-3M = experiment: Cytotoxicity against human MALME-3M cells assessed as cell growth at 8 nM by sulforhodamine B assay relative to control; format: functional; settings: read-out: Activity
UACC-257 = experiment: Cytotoxicity against human UACC257 cells assessed as cell growth at 800 nM by sulforhodamine B assay relative to control; format: functional; settings: read-out: Activity
SK-MEL-5 = experiment: Cytotoxicity against human SK-MEL-5 cells assessed as cell growth at 80 uM by sulforhodamine B assay relative to control; format: functional; settings: read-out: Activity
MDA-MB-435 [15] = experiment: Cytotoxicity against human MDA-MB-435 cells assessed as cell growth at 80 nM by sulforhodamine B assay relative to control; format: functional; settings: read-out: Activity
MOLT-4 [16] = experiment: Cytotoxicity against human MOLT4 cells assessed as cell growth at 800 nM by sulforhodamine B assay relative to control; format: functional; settings: read-out: Activity
DU-145 [17] = experiment: Cytotoxicity against human DU145 cells assessed as cell growth at 80 uM by sulforhodamine B assay relative to control; format: functional; settings: read-out: Activity
786-0 [18] = experiment: Cytotoxicity against human 786-0 cells assessed as cell growth at 80 nM by sulforhodamine B assay relative to control; format: functional; settings: read-out: Activity; procedure, shortened: as §1
SNB-75 = experiment: Cytotoxicity against human SNB75 cells assessed as cell growth at 800 nM by sulforhodamine B assay relative to control; format: functional; settings: read-out: Activity
BT-549 [19] = experiment: Cytotoxicity against human BT549 cells assessed as cell growth at 800 nM by sulforhodamine B assay relative to control; format: functional; settings: read-out: Activity; procedure, shortened: as §1
RXF 393 = experiment: Cytotoxicity against human RXF393 cells assessed as cell growth at 80 uM by sulforhodamine B assay relative to control; format: functional; settings: read-out: Activity
Mus musculus = experiment: Acute toxicity in athymic nude mouse assessed as mortality at 400 mg/kg, […] after 19 days; format: organism-based; design: dose 400 mg/kg, route intraperitoneal; settings: in vivo, ip, 456 h
BT-549 [20] = experiment: Cytotoxicity against human BT549 cells assessed as cell growth at 8 nM by sulforhodamine B assay relative to control; format: functional; settings: read-out: Activity; procedure, shortened: as §1

Work on `C/C=C1\NC(=O)[C@H](Cc2ccccc2)NC(=O)[C@@H](C(C)C)NC(=O)[C@@H]([C@@H](C)CC)NC(=O)[C@H](NC(=O)[C@H](NC(=O)[C@H](CCCNCc2ccc(N3CCOCC3)cc2)NC(=O)[C@H]2CCCN2C(=O)[C@H](NC(=O)[C@@H](NC(=O)[C@@H](NC(=O)[C@H](NC(=O)CCCC(C)C)C(C)C)[C@@H](C)O)C(C)C)C(C)C)[C@@H](C)CC)[C@@H](C)OC(=O)[C@H](C(C)C)NC1=O` yielded a growth at 0.008 µM (MCF7) of 102%, a growth at 80 µM (IGROV-1 [1]) of -30% and a growth at 0.008 µM (IGROV-1 [2]) of 104%. The growth at 8 µM (DU-145 [3]) was -96%, the GI50 (SK-MEL-2) was 1.51 µM and the TGI (SK-MEL-2; read-out: pTGI (converted)) was 2.88 µM. It also gave a growth at 0.008 µM (A498) of 96%, a growth at 8 µM (K562) of 37% and a growth at 8 µM (IGROV-1 [4]) of -75%. The GI50 (LOX IMVI) was 3.16 µM, the LC50 (LOX IMVI) was 57.5 µM and the TGI (LOX IMVI; read-out: pTGI (converted)) was 13.5 µM. The growth at 8 µM (HCT-15) was -82%, the Activity (Staphylococcus aureus) was “inactive” and the growth at 0.8 µM (IGROV-1 [5]) was 55%. It also gave a growth at 8 µM (SK-MEL-28) of -85%, a growth at 0.008 µM (OVCAR-5 [6]) of 97% and a growth at 8 µM (HOP-62) of -70%. The GI50 (786-0 [7]) was 1.38 µM, the LC50 (786-0 [7]) was 4.68 µM and the TGI (786-0 [7]; read-out: pTGI (converted)) was 2.57 µM. The growth at 80 µM (SW-620) was -13%, the growth at 0.008 µM (HCT-116) was 102% and the growth at 8 µM (SN12C [8]) was -47%. It also gave a growth at 0.08 µM (SNB-19 [9]) of 102%, a growth at 0.08 µM (M14) of 97% and a growth at 8 µM (SF-268) of -52%. For the same compound, the growth at 80 µM (SF-295) was -33%, the GI50 (SN12C [10]) was 1.41 µM and the LC50 (SN12C [10]) was > 75.9 µM. For the same compound, the TGI (SN12C [10]; read-out: pTGI (converted)) was 3.31 µM, the growth at 0.08 µM (NCI-H23) was 99% and the growth at 0.08 µM (MOLT-4 [11]) was 95%. The growth at 8 µM (MDA-MB-435 [12]) was -88%, the growth at 80 µM (SNB-19 [13]) was -5% and the growth at 0.008 µM (OVCAR-8) was 99%. The growth at 80 µM (OVCAR-5 [14]) was -47%, the GI50 (COLO 205; read-out: GI50) was 0.152 µM and the GI50 (COLO 205; read-out: pGI50 (converted)) was 0.151 µM. It also gave a growth at 0.008 µM (Malme-3M) of 100%, a growth at 0.8 µM (UACC-257) of 93% and a growth at 80 µM (SK-MEL-5) of -56%. The growth at 0.08 µM (MDA-MB-435 [15]) was 99%, the growth at 0.8 µM (MOLT-4 [16]) was 95% and the growth at 80 µM (DU-145 [17]) was -73%. For the same compound, the growth at 0.08 µM (786-0 [18]) was 93%, the growth at 0.8 µM (SNB-75) was 54% and the growth at 0.8 µM (BT-549 [19]) was 89%. For the same compound, the growth at 80 µM (RXF 393) was -27%, the Activity (Mus musculus) was “Toxic” and the growth at 0.008 µM (BT-549 [20]) was 106%.
